Assays:
zebrafish embryos = settings: for CE (effective concentration to cause no-eyes phenotype): zebrafish embryos
GSK3β = GSK3β (Homo sapiens, UniProt P49841); assay: Kinase profiling; assay type: biochemical, mammalian; settings: 5 μM 3F8 in 1% DMSO; panel of 22 kinases
[1] = tested on: β-catenin–TCF activity in 293T cells; assay: In vitro β-catenin–TCF assay; assay type: cell-based; settings: 4 μM 3F8 added to the medium, 18 h
Summary of the method: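 293T cells in 24-well plates were transfected with 200 ng superTOPflash reporter plasmid plus 20 ng Renilla luciferase (RLTK) control plasmid. Test compound was added 24 h after transfection and left for 18 h. Cell extracts were assayed sequentially for firefly and Renilla luciferase in a dual-luciferase system, and firefly readings were normalized to Renilla.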

Chain of GSK3β (P49841 whole entry): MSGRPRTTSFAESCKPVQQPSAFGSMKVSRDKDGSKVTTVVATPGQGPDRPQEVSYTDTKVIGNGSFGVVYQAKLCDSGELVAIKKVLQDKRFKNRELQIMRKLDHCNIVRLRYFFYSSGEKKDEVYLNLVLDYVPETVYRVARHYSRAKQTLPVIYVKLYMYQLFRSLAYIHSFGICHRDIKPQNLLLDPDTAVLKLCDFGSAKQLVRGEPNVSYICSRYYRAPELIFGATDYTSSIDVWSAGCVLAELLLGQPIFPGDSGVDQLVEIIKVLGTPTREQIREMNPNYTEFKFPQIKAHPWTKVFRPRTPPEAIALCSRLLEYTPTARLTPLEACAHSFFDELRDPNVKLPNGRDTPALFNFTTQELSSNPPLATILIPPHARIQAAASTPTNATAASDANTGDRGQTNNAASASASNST

| SMILES | no-eyes embryos that developed a forebrain and eyes after removal of compound (zebrafish embryos; 2 days of treatment, washed out, scored by 5 dpf) | concentration giving no-eyes phenotype in all embryos (zebrafish embryos; treated at the 2-cell stage) | concentration required for effect on brain development (zebrafish embryos; treated at the 2-somite stage (after gastrulation), no effect at highest dose) | concentration required for no-eyes phenotype (zebrafish embryos; treated at the shield stage) | CE (effective concentration to cause no-eyes phenotype) (zebrafish embryos) | inhibition of GSK3β activity (GSK3β) | luciferase read out increase (superTOPflash) [1] |
| --- | --- | --- | --- | --- | --- | --- | --- |
| CCc1nc2c(c3cc(OC)c(OC)cc13)C(=O)NC2=O [3F8, 5-ethyl-7,8-dimethoxy-1H-pyrrolo[3,4-c]-isoquinoline-1,3-(2H)-dione] | 22% | 3.75 µM | > 75 µM | 11.25 µM | 7.5 µM | 91% | approximately 15 fold |
| COC(=O)c1ccc[cH-]1.O=C1NC(=O)c2c1c1cccnc1c1[n-]c3c(Br)cc(O)cc3c21.[CH+]=O.[Ru] [GSK-3 inhibitor XV, reference compound] | – | – | – | – | 1 µM | – | – |
